The values that follow come from ChEMBL document CHEMBL2331243, “Discovery and mechanism study of SIRT1 activators that promote the deacetylation of fluorophore-labeled substrate” (J Med Chem, 2013).

pEC50: −log10 of the molar value. Active and inactive are the calls of the source. The rule behind the calls is not given here.

Assay [1] concerns the target T1, NAD-dependent protein deacetylase sirtuin-1 (Homo sapiens) (UniProt Q96EB6).
T1 sequence (whole entry): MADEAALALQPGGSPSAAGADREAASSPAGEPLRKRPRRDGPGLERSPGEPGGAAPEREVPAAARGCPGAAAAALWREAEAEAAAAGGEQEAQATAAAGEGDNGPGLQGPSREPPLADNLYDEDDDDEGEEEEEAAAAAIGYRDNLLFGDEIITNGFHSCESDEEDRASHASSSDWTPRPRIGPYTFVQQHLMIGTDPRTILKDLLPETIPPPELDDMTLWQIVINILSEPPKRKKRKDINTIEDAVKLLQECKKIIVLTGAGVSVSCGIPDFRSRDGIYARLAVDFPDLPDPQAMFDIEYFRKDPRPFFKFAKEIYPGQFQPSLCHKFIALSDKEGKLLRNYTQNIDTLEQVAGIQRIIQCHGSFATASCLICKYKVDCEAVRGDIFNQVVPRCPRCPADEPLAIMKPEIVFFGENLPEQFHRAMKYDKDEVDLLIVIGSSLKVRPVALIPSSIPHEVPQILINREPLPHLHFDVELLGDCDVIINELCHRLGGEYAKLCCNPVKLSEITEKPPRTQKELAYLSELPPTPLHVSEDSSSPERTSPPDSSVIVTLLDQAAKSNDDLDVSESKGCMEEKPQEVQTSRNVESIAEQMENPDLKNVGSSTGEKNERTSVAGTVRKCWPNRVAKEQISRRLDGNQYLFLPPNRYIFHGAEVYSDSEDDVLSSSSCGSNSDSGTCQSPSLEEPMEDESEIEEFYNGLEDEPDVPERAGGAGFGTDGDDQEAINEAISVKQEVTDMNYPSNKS
Description: Activation of N-terminal His6-tagged SIRT1 (156 to 664 amino acid residues) (unknown origin) expressed in Escherichia coli BL21(DE3) using ac-RHKKac-AMC as substrate at 50 uM after 45 mins by fluorimetric analysis relative to control. In short, it runs like this:
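Fluorogenic deacetylation screen: 1 μM SIRT1 with 750 μM NAD⁺ and 31.25 μM ac-RHKK_ac-AMC in Tris buffer (25 mM Tris, 137 mM NaCl, 2.7 mM KCl, 1 mM MgCl₂, pH 8.0). Compounds at 50 μM from DMSO stocks; DMSO alone as blank. Trypsin then releases AMC from deacetylated peptide; fluorescence read at 340/490 nm.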

Assay [2] concerns the target T2, NAD-dependent protein deacetylase sirtuin-1 (Homo sapiens, UniProt Q96EB6).
T2 sequence (Q96EB6 whole entry): T1 sequence (whole entry)
Description: Activation of N-terminal His6-tagged SIRT1 (156 to 664 amino acid residues) (unknown origin) expressed in Escherichia coli BL21(DE3) using ac-RHKKac-AMC as substrate after 45 mins by fluorometric analysis.

For assay [3], the target named is T1, NAD-dependent protein deacetylase sirtuin-1 (Homo sapiens). Nature of the assay: Activation of N-terminal His6-tagged SIRT1 (156 to 664 amino acid residues) (unknown origin) expressed in Escherichia coli BL21(DE3) using ac-RHKKac-NH2 as substrate after 45 mins by HPLC analysis.
Assay [4] shares this target. Nature of the assay: Activation of SIRT1 in human MCF7 cells assessed as reduction in doxorubicin-induced acetyl-p53 level up to 100 uM after 6 hrs by Western blotting analysis. It counts as cell-based. In short, it runs like this: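 MCF-7 cells were seeded at 1 × 10⁵ per well in DMEM with 10% FCS and grown 24 h at 37 °C, 5% CO₂. Graded compound concentrations were added together with 0.1 μM TSA and 5 μM doxorubicin for 6 h. Lysate (50 μg protein) was run on a 9% gel and blotted with an anti-acetyl-p53 (Lys382) polyclonal antibody at 4 °C overnight, then HRP anti-rabbit IgG with chemiluminescence.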
Background: In western blotting, separated proteins are transferred to a membrane and probed.

The target in assay [5] is T3, NAD-dependent protein deacetylase sirtuin-2 (Homo sapiens, UniProt Q8IXJ6).
T3 sequence (Q8IXJ6 whole entry): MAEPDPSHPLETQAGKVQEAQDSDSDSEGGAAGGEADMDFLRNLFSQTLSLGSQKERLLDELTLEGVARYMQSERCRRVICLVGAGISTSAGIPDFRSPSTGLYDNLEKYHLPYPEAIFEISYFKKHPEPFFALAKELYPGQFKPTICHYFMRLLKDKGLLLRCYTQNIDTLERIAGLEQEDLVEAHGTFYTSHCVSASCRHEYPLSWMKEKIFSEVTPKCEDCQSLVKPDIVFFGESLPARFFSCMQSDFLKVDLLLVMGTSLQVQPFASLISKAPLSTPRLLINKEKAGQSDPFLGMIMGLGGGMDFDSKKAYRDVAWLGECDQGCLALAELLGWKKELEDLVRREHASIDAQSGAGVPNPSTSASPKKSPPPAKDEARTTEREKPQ
Nature of the assay: Activation of at N-terminal GST-tagged SIRT2 (34 to 356 amino acid residues) (unknown origin) expressed in Escherichia coli BL21(DE3) using ac-RHKKac-AMC as substrate after 45 mins by fluorometric analysis. The method in brief:
(§1)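 Fluorescent deacetylation assay in 25 mM Tris, 137 mM NaCl, 2.7 mM KCl, 1 mM MgCl₂, pH 8.0, with 750 μM NAD⁺ and 31.25 μM ac-RHKK_ac-AMC. Enzyme was 3.6 μM SIRT3 or 4.2 μM GST-SIRT2, set to match SIRT1 activity. Trypsin released AMC from the deacetylated peptide, read at ex 340 / em 490 nm. Compounds were added from DMSO (DMSO as blank): single point at 50 μM, or 3-fold DMSO dilution series. EC1.5 (concentration giving 50% activity increase) and maximum activation were fitted to a dose–response function.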

Assay [6] deals with T4, NAD-dependent protein deacetylase sirtuin-2 (Homo sapiens) (UniProt Q8IXJ6).
T4 sequence (whole entry): T3 sequence (Q8IXJ6 whole entry)
Description: Activation of at N-terminal GST-tagged SIRT2 (34 to 356 amino acid residues) (unknown origin) expressed in Escherichia coli BL21(DE3) using ac-RHKKac-AMC as substrate at 50 uM after 45 mins by fluorometric analysis relative to control. In short, it runs like this:
as §1

As a reminder, the pEC50 is −log10 of the EC50, conventionally taken in molar units. Low values mean a high EC50, high ones a low EC50. `Cc1ccc(C(=O)N/N=C/c2cc(Br)c(O)c(Br)c2O)cc1` came in with a max activation in assay [1] of 161%. The molecule also had a pEC50 in assay [2] of 5.02.
The molecule `COc1c(Br)cc(/C=N/NC(=O)c2ccc(-c3ccccc3)cc2)c(O)c1Br` came in with a max activation in assay [1] of 242%. Moreover, the pEC50 in assay [2] is 4.55.
The corresponding values for `COc1c(/C=N/NC(=O)c2ccc(-c3ccccc3)cc2)cc(Br)c(O)c1Br` are 191% and 4.74.
Molecule `O=C(N/N=C/c1cc(Br)c(O)c(Br)c1O)c1ccc(-c2cccnc2)cc1` came in with a max activation in assay [1] of 314%. Moreover, the negative logarithm of the EC50 (pEC50) in assay [2] is 5.70.
On to `O=C(Nc1ccccc1-c1cn2c(CN3CCNCC3)csc2n1)c1ccccc1`, for which the max activation in assay [1] came to 322%. The same molecule had a pEC50 in assay [2] of 4.60.
In the same order, the values of `CS(=O)(=O)c1ccc2cc(C(=O)N/N=C/c3cc(Br)c(O)c(Br)c3O)ccc2c1` are 368% and 5.64.
Regarding `O=C(Nc1ccccc1-c1cn2c(CN3CCNCC3)csc2n1)c1cnc2ccccc2n1`, in assay [1], the max activation came to 781%.
With `O=C(N/N=C/c1cc(Br)c(O)c(Br)c1O)c1ccc2ccccc2c1`, in assay [1], the max activation worked out at 331%. In assay [2], this molecule gave a pEC50 of 5.80.
In the same order, the values of `COc1c(/C=N/NC(=O)c2ccc3cc(Br)ccc3c2)cc(Br)c(O)c1Br` are 298% and 5.06.
The corresponding values for `O=C(N/N=C/c1cc(Br)c(O)c(Br)c1O)c1ccc2cc(-c3ccco3)ccc2c1` are 267% and 5.59.
The corresponding values for `O=C(N/N=C/c1cc(Br)c(O)c(Br)c1O)c1ccc(-c2ccccn2)cc1` are 467% and 5.64.
In the case of `O=C(N/N=C/c1ccc(O)cc1O)c1ccc(-c2ccccc2)cc1`, the max activation in assay [1] stood at 157%. The molecule further had a negative logarithm of the EC50 (pEC50) in assay [2] of 4.98.
The corresponding values for `N#Cc1ccc2cc(C(=O)N/N=C/c3cc(Br)c(O)c(Br)c3O)ccc2c1` are 433% and 5.36.
In the same order, the values of `O=C(Nc1ccccc1-c1cn2c(CN3CCNCC3)csc2n1)c1ccncn1` are 270% and 5.77.
Regarding `COc1c(Br)cc(/C=N/NC(=O)c2ccc3cc(Br)ccc3c2)c(O)c1Br`, the max activation in assay [1] came to 119%.
`O=C(Nc1ccccc1-c1cn2c(CN3CCNCC3)csc2n1)c1ccc2occc2c1` returned a max activation in assay [1] of 380%. In assay [2], this molecule showed a negative-log EC50 (pEC50) of 5.16.
The corresponding values for `O=C(N/N=C/c1cc(Br)c(O)c(Br)c1O)c1ccc(-c2ccccc2)cc1` are 246% and 5.77.
Regarding `COc1cc(C(=O)Nc2ccccc2-c2cn3c(CN4CCNCC4)csc3n2)cc(OC)c1OC`, in assay [1], the max activation was 271%. The molecule further showed a negative-log EC50 (pEC50) in assay [2] of 5.74. Also, in assay [3], the result was inactive.
In assay [1], `O=C(N/N=C/c1cc(Br)c(O)c(Br)c1O)c1ccc(-c2ccc3c(c2)OCO3)cc1` returned a max activation of 380%. The same molecule had a negative-log EC50 (pEC50) in assay [2] of 5.47.
As to `O=C(Nc1ccccc1-c1cn2c(CN3CCNCC3)csc2n1)c1ccc2ccccc2n1`, in assay [1], the max activation was 440%. Also, the pEC50 in assay [2] was 6.00.
In the same order, the values of `O=C(Nc1ccccc1-c1cn2c(CN3CCNCC3)csc2n1)C1CCCC1` are 383% and 3.89.
For `O=C(N/N=C/c1cc(Br)c(O)c(Br)c1O)c1cccc(-c2ccccc2)c1`, the max activation in assay [1] worked out at 212%. The molecule further showed a pEC50 in assay [2] of 4.74.
In the same order, the values of `O=C(N/N=C/c1cc(Br)c(O)c(Br)c1O)c1ccc(-c2ccncc2)cc1` are 390% and 5.80.
The corresponding values for `O=C(N/N=C/c1cc(Br)c(O)c(Br)c1O)c1ccc(-c2ccco2)cc1` are 374% and 5.68.
The corresponding values for `O=C(N/N=C/c1cc(Br)c(O)c(Br)c1O)c1ccc2ncccc2c1` are 239% and 4.26.
In assay [1], `O=C(Cc1ccccc1)Nc1ccccc1-c1cn2c(CN3CCNCC3)csc2n1` showed a max activation of 130%. In addition, the negative-log EC50 (pEC50) in assay [2] is 4.85.
Regarding `N#Cc1ccc(O)c(-c2ccc(C(=O)N/N=C/c3cc(Br)c(O)c(Br)c3O)cc2)c1`, in assay [1], the max activation amounted to 196%. In assay [2], this molecule showed a pEC50 of 5.43.
In the case of `COc1ccc2cc(C(=O)N/N=C/c3cc(Br)c(O)c(Br)c3O)ccc2c1`, the max activation in assay [1] was determined as 624%. In assay [2], the pEC50 is 6.05. For the same molecule, in assay [4], the outcome was Active.
In the case of `O=C(Nc1ccccc1-c1cn2c(CN3CCNCC3)csc2n1)c1cnc2ccccc2c1`, the max activation in assay [1] worked out at 301%. In assay [2], this molecule had a pEC50 of 6.17.
The corresponding values for `O=C(N/N=C/c1cc(Br)c(O)c(Br)c1O)c1ccc(Cl)cc1` are 174% and 5.15.
The molecule `COc1cc(OC)cc(C(=O)N/N=C/c2cc(Br)c(O)c(Br)c2O)c1` displayed a max activation in assay [1] of 112%.
In assay [1], `COc1cccc(C(=O)Nc2ccccc2-c2cn3c(CN4CCNCC4)csc3n2)c1` gave a max activation of 928%. In assay [2], the negative-log EC50 (pEC50) was 5.43.
In the same order, the values of `O=C(Nc1ccccc1-c1cn2c(CN3CCNCC3)csc2n1)c1cccc2cccnc12` are 208% and 4.35.
In the same order, the values of `O=C(N/N=C/c1cc(Br)c(O)c(Br)c1O)c1cc2ccccc2cc1O` are 375% and 5.35.
As to `O=C(N/N=C/c1cc(Br)c(O)c(Br)c1O)c1ccc2c(c1)Cc1ccccc1-2`, the values for the max activation in assay [1] and in assay [6] were 212% and 206%, respectively. Further, the negative logarithm of the EC50 (pEC50) in assay [2] is 5.27; in assay [5] it was 4.78.
In assay [1], `O=C(N/N=C/c1cc(Br)c(O)c(Br)c1O)c1ccc(C(F)(F)F)cc1` returned a max activation of 161%. Further, the pEC50 in assay [2] was 4.69.
In the same order, the values of `O=C(N/N=C/c1cc(Br)c(O)c(Br)c1O)c1ccc(-c2ccccc2C(F)(F)F)cc1` are 216% and 6.05.
The molecule `O=C(Nc1ccccc1-c1cn2c(CN3CCNCC3)csc2n1)c1cc2ccccc2o1` displayed a max activation in assay [1] of 381%. In assay [2], this molecule gave a negative-log EC50 (pEC50) of 6.21.
In the same order, the values of `COc1ccc(C(=O)Nc2ccccc2-c2cn3c(CN4CCNCC4)csc3n2)c(OC)c1` are 197% and 4.51.
